Source: PubChem BioAssay (Broad Institute)
E-sel inducer = E-selectin induction in HUVECs, primary screen, imaging, HUVEC, immunofluorescence imaging, single point; P16581; normalized: neutral wells 0, TNF-alpha wells 100; activation, % at 7.58 µM; 260,000 tested, 0.37% active; AID 686992, 2013;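 active = mean E-selectin-positive cell signal at least 10% of the positive control, reached in at least 60% of replicates, without over 20% cell loss; inconclusive = no rule given, readout overlaps actives, possibly toxicity-flagged; inactive = the rest, including those meeting only one limit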
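System: HUVEC / Compound: single concentration / Signal: immunofluorescence imaging / Read-out: percent E-selectin-positive cells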
SIRT5 inh = SIRT5 desuccinylase inhibitors, primary screen, biochemical, fluorescence imaging, single point, set 5; inhibition, % at 15 µM; NAD-dependent protein deacylase sirtuin-5, mitochondrial (Homo sapiens), Q9NXA8; 330,000 tested, 1.1% active; Purified SirT5, succinyl-peptide AMC, trypsin-coupled fluorescence; in the data active = inhibition above about 15%; inconclusive = no clear call, values can overlap the other calls
Target sequence (Q9NXA8 whole entry, looked up): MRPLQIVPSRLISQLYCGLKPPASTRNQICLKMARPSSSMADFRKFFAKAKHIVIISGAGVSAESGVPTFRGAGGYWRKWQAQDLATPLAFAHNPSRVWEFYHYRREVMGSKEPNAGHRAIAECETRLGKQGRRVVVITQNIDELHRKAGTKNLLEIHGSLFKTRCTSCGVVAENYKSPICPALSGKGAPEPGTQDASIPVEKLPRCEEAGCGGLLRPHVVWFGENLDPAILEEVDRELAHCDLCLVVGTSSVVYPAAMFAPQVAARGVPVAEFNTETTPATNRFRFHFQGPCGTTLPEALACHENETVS
DENV2 CPE rescue = inhibitors of DENV2 cytopathic effect, primary screen, cell-based, plate reader, single concentration. AID 651640, 2012. 350,000 tested, 1.7% active. CPE inhibition, % at 9.99 µM. DENV2-infected cells, cytopathic effect rescue; in the data active = CPE inhibition above about 20%, passing the limit was not always enough; inconclusive = no clear call, values can overlap the other calls; tested in BHK-21 cells;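 note: 0% = median of neutral control wells and 100% = median of positive control wells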
* = called active by the depositor; ? = inconclusive; . = no result shown; ! = not active in a repeat. Shown are actives, neighbours in structure and some others; about 2.9% of the full set was active somewhere.

SMILES	E-sel inducer	SIRT5 inh	DENV2 CPE rescue
Cc1ccccc1OCC(=O)Nc1ccccc1C(=O)N1CCCCC1	0	0	3
COc1ccc(-c2cc(C(=O)N3CCN(S(=O)(=O)c4ccccc4)CC3)[nH]n2)cc1	0	.	0
CN1c2ccc(-c3ccccc3)cc2[C@@H]2[C@@H](CCN2C(=O)Cc2ccccc2)[C@H]1CO	0	3	9
O=C(Nc1ccc(F)cc1)N1C[C@@H]2N[C@H](C1)C2c1ccc(/C=C/c2ccccc2)cc1 (some centres undefined)	0	.	0
COC(=O)C1=C(C)N(Cc2ccccc2C(F)(F)F)C(=NCc2ccccc2)NC1CCc1ccccc1 (centres undefined)	2	4	91*
O=C(NCCC1CCCCN1S(=O)(=O)c1cccs1)C(=O)NCc1ccccc1 (centres undefined)	0	-4	-3
O=C(Nc1cccc(S(=O)(=O)NC2=NCCCCC2)c1)c1cc(-c2ccco2)nc2ccccc12	.	0	-4
Fc1ccc(-c2ccc(C3[C@@H]4CN(Cc5nccs5)C[C@H]3N4)cc2)cc1 (some centres undefined)	0	-5	-3
N#CC(C#N)=NNc1ccc2cn[nH]c2c1	1	1	3
CO[C@H]1CN(C)C(=O)c2ccc(NS(=O)(=O)c3ccc(Oc4ccccc4)cc3)cc2OC[C@H](C)NC[C@H]1C	0	-5	22*
C[C@@H]1CN([C@H](C)CO)C(=O)c2cccc(NC(=O)C3CCOCC3)c2O[C@@H]1CN(C)Cc1ccc(Oc2ccccc2)cc1	380*	5	3
CCCN(CC1CC1)C(=O)COC(=O)c1ccc2c(c1)C(=O)N(c1ccc(OCC)cc1)C2=O	0	-1	4
Cc1ccc(CN2C(=O)CN(S(C)(=O)=O)CC2(C)C(=O)NC(C)C)cc1 (centres undefined)	-5	0	-3
O=C(NCC(=O)N(Cc1ccc(F)cc1)C(C(=O)NC1CCCC1)c1ccco1)c1ccco1 (centres undefined)	.	-8	.
C[C@H](CO)N1C[C@H](C)[C@@H](CN(C)C(=O)C2CCCCC2)Oc2cc(-c3cccnc3)ccc2S1(=O)=O	0	-6	13
COc1cccc(C2CC(c3ccc(C)cc3)n3ncnc3N2)c1 (centres undefined)	0	.	-1
C/C(CC(=O)Nc1ccccc1)=N\NC(=O)COc1ccc(C)cc1Br	.	-4	-9
COc1ccc(S(=O)(=O)Nc2cccc3c2O[C@@H](CN(C)S(=O)(=O)c2c(C)noc2C)[C@H](C)CN([C@H](C)CO)C3=O)cc1	-11	102*	-2
COc1cc(C(=O)NCC(c2ccco2)N2CCc3ccccc32)cc(OC)c1OC (centres undefined)	0	-1	92*
CC(C)(C)c1ccc(C(CC(=O)O)NC(=O)C23CC4CC(CC(C4)C2)C3)cc1 (centres undefined)	2	-2	1
Cc1noc(C)c1NC(=O)Nc1ccc2c(c1)C(=O)N([C@@H](C)CO)C[C@@H](C)[C@H](CN(C)S(=O)(=O)c1ccccc1)O2	0	.	.
Oc1ccc(C2=NN(c3ccccc3)C(c3ccc(F)cc3)C2)cc1 (centres undefined)	.	-4	-5
COc1ccc(NC(=O)N(C)C[C@H]2Oc3ncc(C#CC(C)C)cc3C(=O)N([C@@H](C)CO)C[C@H]2C)cc1	0	-1	39*
CCOC(=O)c1ccc(NC(=O)CSc2nc(=O)n3cccc(C)c3n2)cc1	0	3	-7
C[C@H]1CN([C@@H](C)CO)C(=O)CCCn2nncc2CO[C@@H]1CN(C)C(=O)Nc1ccccc1	0	28*	5
SMILES	E-sel inducer	SIRT5 inh	DENV2 CPE rescue
COc1ccc(S(=O)(=O)Nc2cccc3c2O[C@@H](CN(C)C(=O)Nc2c(C)noc2C)[C@@H](C)CN([C@@H](C)CO)C3=O)cc1	-7	0	26*
O=C(C[C@H]1CC[C@H]2[C@@H](COC[C@H](O)CN2C(=O)Nc2ccc3c(c2)OCO3)O1)N1CCN(c2ccccc2)CC1	0	7	-1
OCC#CCSc1nnc(-c2cccc3ccccc23)o1	1	0	93*
CC(C)[C@H](NC(=O)c1ccccc1)C(=O)OCC(=O)/C=C1/N(C)c2ccccc2C1(C)C	.	-3	0
COc1cccc(/C=N/n2c(-c3cc(C)[nH]n3)n[nH]c2=S)c1O	.	0	?
COc1ccc(CN(C)C[C@@H]2Oc3ccc(NS(=O)(=O)c4cccs4)cc3C(=O)N([C@H](C)CO)C[C@H]2C)cc1	-21	0	31*
C[C@H](CO)N1C[C@H](C)[C@@H](CN(C)S(=O)(=O)c2ccc(Cl)cc2)Oc2ccc(NC(=O)C3CC3)cc2C1=O	0	0	-1
Cc1ccc(S(=O)(=O)Nc2ccc3c(c2)C(=O)N([C@@H](C)CO)C[C@@H](C)[C@H](CN(C)S(=O)(=O)c2c(C)noc2C)OCCCC[C@H](C)O3)cc1	.	7	-15
Cc1ccc(S(=O)(=O)Nc2ccc3c(c2)C(=O)N([C@H](C)CO)C[C@@H](C)[C@H](CN(C)Cc2ccc(C(F)(F)F)cc2)OCCCC[C@H](C)O3)cc1	.	13	-25
COc1cccc(COC(=O)CSCC(=O)Nc2cccc(C)c2)c1OC	0	-1	0
CC(C)NC(=O)Nc1cccc2c1O[C@@H](CN(C)Cc1ccc(Cl)c(Cl)c1)[C@H](C)CN([C@@H](C)CO)C2=O	-22	3	-16
O=C(C[C@H]1C[C@H]2c3cc(NS(=O)(=O)c4ccc(F)cc4)ccc3O[C@H]2[C@H](CO)O1)NCc1ccc(Oc2ccccc2)cc1	0	12	0
C[C@H](CO)N1C[C@H](C)[C@H](CN(C)S(C)(=O)=O)Oc2ccc(NC(=O)C3CCCCC3)cc2C1=O	41*	-1	-5
COc1ccc(S(=O)(=O)Nc2ccc3c(c2)CC(=O)N([C@@H](C)CO)C[C@H](C)[C@@H](CN(C)CC2CCCCC2)O3)cc1	-1	16*	?
COC(=O)C1(CC2CC(c3ccccc3)=NO2)CCN(C(=O)OC(C)(C)C)CC1 (centres undefined)	0	.	-1
Cc1nnc(SCC(=O)N(C2CCCCC2)C2CCS(=O)(=O)C2)n1N (centres undefined)	.	-3	35*
O=C(Nc1cc(F)ccc1F)N1CCCCN2[C@@H](CO)[C@H](c3ccc(-c4cncnc4)cc3)[C@@H]2C1	0	-1	-2
N#Cc1c(/N=C/c2ccc(-c3ccc(C(=O)O)c(Cl)c3)o2)sc2c1CCCC2	0	5	-3
C[C@@H]1CN([C@@H](C)CO)C(=O)c2cccc(NS(=O)(=O)c3cccs3)c2O[C@H]1CN(C)CC1CCCCC1	.	-2	34*
Cc1ccc(S(=O)(=O)Nc2ccc3c(c2)CC(=O)N([C@@H](C)CO)C[C@@H](C)[C@@H](CN(C)Cc2ccc(C(F)(F)F)cc2)O3)cc1	1	.	.
CCC(=O)Nc1ccc2c(c1)OC[C@H](C)N(Cc1ccccc1)C[C@@H](C)[C@H](OC)CN(C)C2=O	0	4	?
O=S(=O)(N[C@@H]1CC[C@@H](CCn2cc(C3(O)CCCC3)nn2)O[C@H]1CO)c1ccccc1	-1	1	.
CCc1ccc(-n2c(=S)sc3c(=O)n(-c4ccccc4C)c(SCC(=O)O)nc32)cc1	60*	1	3
C[C@H](NC(=O)C[C@@H]1CC[C@@H]2[C@H](COC[C@@H](O)CN2C(=O)Nc2ccccc2)O1)c1ccccc1	0	0	7
